ChEMBL document CHEMBL1140207, “A small molecule inhibitor, 1,2,4,5-benzenetetraamine tetrahydrochloride, targeting the y397 site of focal adhesion kinase decreases tumor growth” (J Med Chem, 2008)
The source made the active and inactive calls.

How the values were obtained:
BT-474 [1] = test: Effect on human BT474 cell survival assessed as cell detachment at 50 uM after 24 hrs by hemocytometer; type: functional
How it was run: (§1)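 BT474 cells treated at a range of doses; detached cells counted on a hemacytometer; means ± standard errors of three independent experiments, versus untreated cells.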

[2] = target: Vascular endothelial growth factor receptor 3 (Homo sapiens) (UniProt P35916); test: Inhibition of recombinant Flt4 at 1 uM
How it was run: (§2)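 Commercial kinase profiling panel: recombinant enzymes (including FAK kinase domain 411-686 a.a.) tested with 1 μM compound, 10 μM ATP and kinase substrates; % inhibition versus untreated; mean ± SE of two independent experiments.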

BT-474 [3] = test: Cytotoxicity against human BT474 cells assessed as decrease in cell viability after 24 hrs by MTT assay; type: functional, cell-based
How it was run: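 BT474 breast cancer cells exposed to a range of doses for 24 h; viability by MTT; mean of triplicate determinations ± SD versus untreated cells.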

Paxillin (Homo sapiens) [4] = target: Paxillin (Homo sapiens) (UniProt P49023); test: Inhibition of paxillin phosphorylation in human BT474 cells at 100 uM after 24 hrs by Western blotting; type: cell-based; settings: BT-474
[5] = target: PI3-kinase p110-delta/p85-alpha (Homo sapiens) (UniProt P27986+O00329); test: Inhibition of recombinant PI3 kinase p110delta/p85-alpha subunit at 1 uM; how it was run: as §2
[6] = target: Focal adhesion kinase 1 (Homo sapiens) (UniProt Q05397); test: Inhibition of recombinant full length FAK-mediated GST-paxillin […] expressed in baculovirus by SDS-PAGE
How it was run: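 Purified recombinant FAK (0.1 μg) with GST-paxillin substrate, γ-32P-ATP and varying inhibitor doses, 10 min at room temperature.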

BT-474 [7] = test: Induction of apoptosis in human BT474 cells assessed as cleavage of 89 kDa PARP at 1 uM after 24 hrs by Western blotting; type: functional, cell-based
How it was run: (§3)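 BT474 cells treated at various doses; lysates immunoblotted with PARP antibody, scoring cleaved 89 kDa fragment.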

BT-474 [8] = test: Effect on human BT474 cell survival assessed as cell detachment at 100 uM after 24 hrs by hemocytometer; type: functional; how it was run: as §1
[9] = target: Protein-tyrosine kinase 2-beta (Homo sapiens) (UniProt Q14289); test: Inhibition of Pyk2-Y402 phosphorylation in human BT474 cells at 100 uM after 24 hrs by Western blotting; type: cell-based; settings: BT-474
How it was run: (§4)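 BT474 cells treated at different doses; Western blot for Y397-FAK then total FAK, plus Y402-Pyk-2; β-actin for loading.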

[10] = target: Protein-tyrosine kinase 2-beta (Homo sapiens) (UniProt Q14289); test: Inhibition of recombinant full length Pyk2 autophosphorylation expressed in baculovirus by SDS-PAGE
How it was run: (§5)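 In vitro autophosphorylation: 0.1 μg purified recombinant FAK or Pyk-2 with γ-32P-ATP and varying inhibitor doses, 10 min at room temperature; three independent experiments.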

BT-474 [11] = test: Induction of apoptosis in human BT474 cells assessed as cleavage of 89 kDa PARP at 100 uM after 24 hrs by Western blotting; type: functional, cell-based; how it was run: as §3
BT-474 [12] = test: Induction of apoptosis in human BT474 cells at 50 to 100 uM after 24 hrs by […] staining; type: functional
How it was run: (§6)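 BT474 cells treated 24 h at various doses; apoptotic nuclei scored by Hoechst staining; means ± SD of four independent experiments versus untreated cells.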

[13] = target: Hepatocyte growth factor receptor (Homo sapiens) (UniProt P08581); test: Inhibition of recombinant Met at 1 uM; how it was run: as §2
[14] = target: Proto-oncogene tyrosine-protein kinase Src (Homo sapiens) (UniProt P12931); test: Inhibition of recombinant c-Src at 1 uM; how it was run: as §2
[15] = target: Proto-oncogene tyrosine-protein kinase Src (Homo sapiens) (UniProt P12931); test: Inhibition of c-Src phosphorylation in human BT474 cells at 100 uM after 24 hrs by Western blotting; type: cell-based; settings: BT-474
[16] = target: Protein-tyrosine kinase 2-beta (Homo sapiens) (UniProt Q14289); test: Inhibition of recombinant Pyk2 at 1 uM; how it was run: as §2
BT-474 [17] = test: Inhibition of human BT474 cells adhesion on collagen coated plates at 100 uM after 3 hrs by crystal violet staining
Paxillin (Homo sapiens) [18] = target: Paxillin (Homo sapiens) (UniProt P49023); test: Inhibition of paxillin-Y118 phosphorylation in human BT474 cells at 100 uM after 24 hrs by Western blotting; type: cell-based; settings: BT-474
How it was run: (§7)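 BT474 cells treated 100 μM for 24 h; Western blot with Y397-FAK and Y118-paxillin antibodies, total FAK, paxillin and β-actin as expression/loading references.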

T47D = test: Cytotoxicity against human T47D cells assessed as decrease in cell viability at 100 uM after 24 hrs by MTT assay; type: functional, cell-based
How it was run: (§8)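 Cells given each compound at 100 μM for 24 h, then MTT viability assay; known FAK inhibitor 1a used as reference control.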

[19] = target: Focal adhesion kinase 1 (Homo sapiens) (UniProt Q05397); test: Inhibition of recombinant full length FAK autophosphorylation expressed in baculovirus by SDS-PAGE; how it was run: as §5
Mus musculus [20] = test: Inhibition of tumor growth in human BT474 cells xenografted in mouse assessed as animal death at 30 mg/kg administered daily for 5 days per week measured after 23 days; type: organism-based, BT-474; design: dose 30 mg/kg; settings: in vivo, 552 h
How it was run: (§9)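 BT474 breast cancer cells were injected subcutaneously into 5 mice. Dosing at 30 mg/kg started the day after injection and was given daily, 5 days per week. Five untreated mice served as controls.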

HT-29 = test: Cytotoxicity against human HT-29 cells assessed as decrease in cell viability at 100 uM after 24 hrs by MTT assay; type: functional, cell-based
[21] = Effect on human MCF10A cell survival assessed as cell detachment at 100 uM after 24 hrs by hemocytometer; type: ADME, cell-based; settings: mcf-10a
How it was run: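 Normal breast MCF10A cells were treated with a range of compound doses. Detached cells were counted on a hemacytometer, and values are means ± standard errors of three independent experiments.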

BT-474 [22] = test: Inhibition of tumor growth in human BT474 cells xenografted in mouse assessed as tumor volume at 30 mg/kg administered daily for 5 days per week measured after 23 days; type: functional, organism-based; design: dose 30 mg/kg
How it was run: (§10)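 BT474 cells injected subcutaneously into mice (5 per group); dosing at 30 mg/kg daily, 5 days per week, starting the day after injection; untreated mice as controls.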

[23] = target: Platelet-derived growth factor receptor alpha (Homo sapiens) (UniProt P16234); test: Inhibition of recombinant PDGFRa at 1 uM; how it was run: as §2
Mus musculus [24] = test: Inhibition of tumor growth in human BT474 cells xenografted in mouse assessed as animal weight loss at 30 mg/kg administered daily for 5 days per week measured after 23 days; type: organism-based, BT-474; design: dose 30 mg/kg; settings: in vivo, 552 h; how it was run: as §9
BT-474 [25] = test: Inhibition of human BT474 cells adhesion on collagen coated plates after 3 hrs by crystal violet staining
A549 = test: Cytotoxicity against human A549 cells assessed as decrease in cell viability at 100 uM after 24 hrs by MTT assay; type: functional, cell-based
[26] = target: RAF proto-oncogene serine/threonine-protein kinase (Homo sapiens) (UniProt P04049); test: Inhibition of recombinant c-RAF at 1 uM; how it was run: as §2
BT-474 [27] = test: Effect on human BT474 cell survival assessed as cell detachment at 10 uM after 24 hrs by hemocytometer; type: functional; how it was run: as §1
BT-474 [28] = test: Cytotoxicity against human BT474 cells assessed as decrease in cell viability at 100 uM after 24 hrs by MTT assay; type: functional, cell-based; how it was run: as §8
[29] = target: Epidermal growth factor receptor (Homo sapiens) (UniProt P00533); test: Inhibition of recombinant EGFR at 1 uM; how it was run: as §2
MCF7 = test: Cytotoxicity against human MCF7 cells assessed as decrease in cell viability at 100 uM after 24 hrs by MTT assay; type: functional, cell-based; how it was run: as §8
BT-474 [30] = test: Induction of necrosis in non-apoptotic human BT474 cells after 24 hrs by propidium iodide staining based Zeiss fluorescent microscope; type: functional, cell-based
How it was run: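 BT474 cells treated at 10 and 100 μM, collected, stained 10 min with propidium iodide (10 μg/ml) for dead necrotic cells plus Hoechst (10 μg/ml) for nuclei; examined by fluorescence microscopy.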

[31] = target: Focal adhesion kinase 1 (Homo sapiens) (UniProt Q05397); test: Inhibition of recombinant FAK domain (411 to 686 amino acids) without N terminal domain containing Y397 site at 1 uM; how it was run: as §2
[32] = target: Insulin-like growth factor 1 receptor (Homo sapiens) (UniProt P08069); test: Inhibition of recombinant IGF1R at 1 uM; how it was run: as §2
C8161 = test: Cytotoxicity against human C8161 cells assessed as decrease in cell viability at 100 uM after 24 hrs by MTT assay; type: functional, cell-based
How it was run: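 Cells from breast cancer and melanoma lines were exposed to compound for 24 h and viability was read by MTT assay. A reference FAK inhibitor served as the control.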

[33] = target: Focal adhesion kinase 1 (Homo sapiens) (UniProt Q05397); test: Inhibition of FAK-Y397 phosphorylation in human BT474 cells at 100 uM after 24 hrs by Western blotting; type: cell-based; settings: BT-474; how it was run: as §7
[34] = target: Focal adhesion kinase 1 (Homo sapiens) (UniProt Q05397); test: Inhibition of FAK-Y397 phosphorylation in human BT474 cells after 24 hrs by Western blotting; type: cell-based; settings: BT-474; how it was run: as §4
BT-474 [35] = test: Effect on human BT474 cell survival assessed as cell detachment at 100 to 200 uM after 24 hrs by hemocytometer; type: functional; how it was run: as §1
[36] = target: Vascular endothelial growth factor receptor 3 (Homo sapiens) (UniProt P35916); test: Inhibition of VEGFR3 phosphorylation in human BT474 cells at 100 uM after 24 hrs by Western blotting; type: cell-based; settings: BT-474
BT-474 [37] = test: Induction of apoptosis in human BT474 cells assessed as cleavage of 89 kDa PARP after 24 hrs by Western blotting
BT-474 [38] = test: Inhibition of tumor growth in human BT474 cells xenografted in mouse assessed as reduction in tumor weight at 30 mg/kg administered daily for 5 days per week measured after 23 days; type: functional, organism-based; design: dose 30 mg/kg; how it was run: as §10
[39] = target: Focal adhesion kinase 1 (Homo sapiens) (UniProt Q05397); test: Inhibition of total FAK autophosphorylation in human BT474 cells at 100 uM after 24 hrs by Western blotting; type: cell-based; settings: BT-474
How it was run: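 BT474 lysates immunoprecipitated with FAK antibody, blotted with phosphotyrosine antibody, then stripped and reprobed for FAK.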

[40] = target: Focal adhesion kinase 1 (Homo sapiens) (UniProt Q05397); test: Inhibition of FAK-Y397 phosphorylation in human BT474 cells at 100 uM by Western blotting; type: cell-based; settings: BT-474, TDE = time-dependent effect
How it was run: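 BT474 cells given 100 μM for 1–24 h; Y397-FAK and total FAK normalized to β-actin by densitometry, expressed relative to untreated; three independent experiments, mean ± SE.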

BT-474 [41] = test: Induction of apoptosis in human BT474 cells assessed as presence of apoptotic nuclei at 100 uM after 24 hrs by […] staining; type: functional, cell-based; how it was run: as §6
BT-474 [42] = test: Effect on human BT474 cell survival assessed as cell detachment after 24 hrs by hemocytometer; type: functional, cell-based; how it was run: as §1

Measured: Activity

Chain of Focal adhesion kinase 1 (Homo sapiens) (Q05397 2-1052 limits assumed): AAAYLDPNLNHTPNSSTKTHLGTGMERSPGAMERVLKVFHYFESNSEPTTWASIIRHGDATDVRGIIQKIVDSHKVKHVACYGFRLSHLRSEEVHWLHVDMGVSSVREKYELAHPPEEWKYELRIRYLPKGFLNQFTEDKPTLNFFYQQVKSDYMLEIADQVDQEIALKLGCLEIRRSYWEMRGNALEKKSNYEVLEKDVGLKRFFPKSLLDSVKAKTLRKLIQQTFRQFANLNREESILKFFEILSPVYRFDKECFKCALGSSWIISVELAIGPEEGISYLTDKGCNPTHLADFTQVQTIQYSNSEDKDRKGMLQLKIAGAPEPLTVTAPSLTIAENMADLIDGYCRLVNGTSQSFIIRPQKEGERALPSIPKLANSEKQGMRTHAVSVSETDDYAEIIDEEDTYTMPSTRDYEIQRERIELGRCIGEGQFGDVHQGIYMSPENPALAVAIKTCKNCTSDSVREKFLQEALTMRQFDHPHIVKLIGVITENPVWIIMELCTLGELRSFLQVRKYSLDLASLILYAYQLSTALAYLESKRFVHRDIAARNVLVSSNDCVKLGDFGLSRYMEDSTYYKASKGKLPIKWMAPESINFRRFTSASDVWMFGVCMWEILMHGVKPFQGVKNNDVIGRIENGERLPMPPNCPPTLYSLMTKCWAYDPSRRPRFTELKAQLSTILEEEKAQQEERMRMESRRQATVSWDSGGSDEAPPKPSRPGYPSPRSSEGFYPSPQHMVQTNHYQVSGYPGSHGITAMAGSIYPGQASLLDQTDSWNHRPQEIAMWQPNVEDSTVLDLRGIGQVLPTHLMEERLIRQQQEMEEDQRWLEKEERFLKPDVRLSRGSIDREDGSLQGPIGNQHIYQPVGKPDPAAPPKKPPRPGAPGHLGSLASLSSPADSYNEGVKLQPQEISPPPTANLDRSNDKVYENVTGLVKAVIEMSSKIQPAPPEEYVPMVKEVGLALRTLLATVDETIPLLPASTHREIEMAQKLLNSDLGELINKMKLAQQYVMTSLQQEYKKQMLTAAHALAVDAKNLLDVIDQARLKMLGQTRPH
Chain of Protein-tyrosine kinase 2-beta (Homo sapiens) (Q14289 whole entry, looked up): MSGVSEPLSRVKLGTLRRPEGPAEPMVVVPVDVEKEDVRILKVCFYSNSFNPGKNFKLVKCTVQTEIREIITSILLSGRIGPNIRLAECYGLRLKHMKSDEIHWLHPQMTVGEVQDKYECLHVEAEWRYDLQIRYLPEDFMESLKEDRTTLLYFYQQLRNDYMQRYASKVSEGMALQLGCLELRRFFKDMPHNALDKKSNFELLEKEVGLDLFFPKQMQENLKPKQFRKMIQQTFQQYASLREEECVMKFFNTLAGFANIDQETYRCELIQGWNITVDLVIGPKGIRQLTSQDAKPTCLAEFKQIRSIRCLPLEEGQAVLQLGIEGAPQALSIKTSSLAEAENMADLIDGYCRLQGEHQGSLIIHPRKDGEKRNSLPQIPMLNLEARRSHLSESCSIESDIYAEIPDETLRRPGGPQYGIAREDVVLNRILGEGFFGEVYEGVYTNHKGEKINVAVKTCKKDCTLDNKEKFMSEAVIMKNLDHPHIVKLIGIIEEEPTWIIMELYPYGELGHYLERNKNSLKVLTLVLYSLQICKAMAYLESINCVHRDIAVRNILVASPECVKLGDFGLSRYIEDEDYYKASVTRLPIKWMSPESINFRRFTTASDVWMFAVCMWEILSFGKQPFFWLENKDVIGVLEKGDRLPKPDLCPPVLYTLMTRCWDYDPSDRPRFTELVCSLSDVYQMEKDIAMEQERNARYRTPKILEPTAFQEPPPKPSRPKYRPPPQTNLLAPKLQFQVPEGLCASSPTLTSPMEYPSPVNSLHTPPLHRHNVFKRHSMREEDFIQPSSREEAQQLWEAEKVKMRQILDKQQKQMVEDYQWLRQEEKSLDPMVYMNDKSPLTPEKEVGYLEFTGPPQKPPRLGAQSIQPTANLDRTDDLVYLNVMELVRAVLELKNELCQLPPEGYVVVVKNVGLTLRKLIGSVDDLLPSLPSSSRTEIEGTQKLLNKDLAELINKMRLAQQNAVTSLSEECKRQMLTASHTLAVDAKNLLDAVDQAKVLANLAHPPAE
Chain of Paxillin (Homo sapiens) (P49023 whole entry): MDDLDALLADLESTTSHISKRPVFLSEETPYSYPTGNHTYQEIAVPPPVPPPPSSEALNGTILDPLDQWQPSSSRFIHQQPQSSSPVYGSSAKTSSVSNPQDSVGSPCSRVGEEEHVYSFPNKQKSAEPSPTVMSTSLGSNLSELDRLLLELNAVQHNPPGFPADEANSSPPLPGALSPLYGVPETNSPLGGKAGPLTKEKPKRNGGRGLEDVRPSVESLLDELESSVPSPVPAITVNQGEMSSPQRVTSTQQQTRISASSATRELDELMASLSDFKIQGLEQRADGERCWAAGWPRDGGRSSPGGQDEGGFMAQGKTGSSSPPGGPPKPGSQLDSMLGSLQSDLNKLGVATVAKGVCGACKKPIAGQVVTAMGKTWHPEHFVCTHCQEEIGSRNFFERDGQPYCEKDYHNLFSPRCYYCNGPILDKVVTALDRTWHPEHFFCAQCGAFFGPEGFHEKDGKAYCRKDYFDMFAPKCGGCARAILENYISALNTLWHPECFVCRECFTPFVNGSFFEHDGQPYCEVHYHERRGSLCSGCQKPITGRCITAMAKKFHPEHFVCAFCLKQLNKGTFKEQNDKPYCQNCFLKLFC
Chain of Vascular endothelial growth factor receptor 3 (Homo sapiens) (P35916 whole entry, the tested form may be a part): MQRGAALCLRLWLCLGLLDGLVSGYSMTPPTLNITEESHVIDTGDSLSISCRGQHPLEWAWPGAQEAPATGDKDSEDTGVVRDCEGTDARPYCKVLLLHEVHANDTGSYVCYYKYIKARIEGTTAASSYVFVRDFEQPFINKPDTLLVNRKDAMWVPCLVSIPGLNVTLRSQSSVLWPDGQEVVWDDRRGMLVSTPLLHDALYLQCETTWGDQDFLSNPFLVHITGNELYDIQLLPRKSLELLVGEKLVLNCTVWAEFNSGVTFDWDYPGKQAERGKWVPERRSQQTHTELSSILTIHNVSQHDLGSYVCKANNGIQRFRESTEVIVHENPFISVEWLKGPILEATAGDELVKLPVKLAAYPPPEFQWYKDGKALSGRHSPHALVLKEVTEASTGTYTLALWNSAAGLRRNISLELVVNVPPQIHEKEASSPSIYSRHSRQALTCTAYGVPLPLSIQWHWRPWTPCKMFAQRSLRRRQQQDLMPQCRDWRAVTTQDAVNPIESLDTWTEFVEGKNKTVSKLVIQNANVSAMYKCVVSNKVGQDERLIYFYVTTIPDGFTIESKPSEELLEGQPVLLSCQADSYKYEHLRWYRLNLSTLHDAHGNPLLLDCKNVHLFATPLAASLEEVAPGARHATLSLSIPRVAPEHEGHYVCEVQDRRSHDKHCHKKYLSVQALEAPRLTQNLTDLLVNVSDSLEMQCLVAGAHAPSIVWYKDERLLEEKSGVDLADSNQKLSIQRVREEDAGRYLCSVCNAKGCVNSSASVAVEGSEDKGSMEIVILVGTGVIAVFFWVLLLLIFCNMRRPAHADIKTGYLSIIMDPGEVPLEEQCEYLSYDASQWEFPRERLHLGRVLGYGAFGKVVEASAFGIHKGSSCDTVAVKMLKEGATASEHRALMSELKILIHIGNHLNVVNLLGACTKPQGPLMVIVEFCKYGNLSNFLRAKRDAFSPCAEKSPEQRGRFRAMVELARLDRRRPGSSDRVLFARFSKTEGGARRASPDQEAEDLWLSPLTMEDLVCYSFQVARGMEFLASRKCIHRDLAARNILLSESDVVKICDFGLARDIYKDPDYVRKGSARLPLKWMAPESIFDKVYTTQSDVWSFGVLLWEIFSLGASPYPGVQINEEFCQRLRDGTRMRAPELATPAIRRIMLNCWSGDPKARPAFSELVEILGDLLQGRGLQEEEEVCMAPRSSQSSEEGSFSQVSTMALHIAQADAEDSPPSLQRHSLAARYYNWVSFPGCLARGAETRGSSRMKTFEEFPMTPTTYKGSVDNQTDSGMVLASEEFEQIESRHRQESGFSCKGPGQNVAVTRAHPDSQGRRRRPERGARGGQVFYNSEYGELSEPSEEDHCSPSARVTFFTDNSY
Chain of Proto-oncogene tyrosine-protein kinase Src (Homo sapiens) (P12931 2-536 limits assumed): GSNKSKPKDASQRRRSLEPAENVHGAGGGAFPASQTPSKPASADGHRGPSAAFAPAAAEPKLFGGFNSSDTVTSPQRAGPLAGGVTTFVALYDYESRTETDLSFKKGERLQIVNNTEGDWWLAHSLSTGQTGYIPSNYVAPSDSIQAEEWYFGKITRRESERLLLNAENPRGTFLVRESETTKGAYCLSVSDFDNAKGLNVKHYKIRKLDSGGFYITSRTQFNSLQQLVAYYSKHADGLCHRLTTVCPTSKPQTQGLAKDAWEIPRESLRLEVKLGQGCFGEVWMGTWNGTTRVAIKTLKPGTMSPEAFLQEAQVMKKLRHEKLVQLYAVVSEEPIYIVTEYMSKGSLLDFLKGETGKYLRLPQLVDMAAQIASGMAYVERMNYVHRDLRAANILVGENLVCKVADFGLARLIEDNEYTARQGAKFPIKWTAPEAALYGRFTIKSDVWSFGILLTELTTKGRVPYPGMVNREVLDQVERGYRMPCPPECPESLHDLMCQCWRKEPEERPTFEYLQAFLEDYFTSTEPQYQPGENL

Cl.Nc1cc(N)c(N)cc1N
15%: [21]
Non-toxic: Mus musculus [20] | Mus musculus [24]
38%: BT-474 [1]
64%: BT-474 [8] | BT-474 [35]
active: BT-474 [3] Dose-dependent effect | Paxillin (Homo sapiens) [4] | [6] Dose-dependent effect | BT-474 [17] | Paxillin (Homo sapiens) [18] | T47D | [19] Dose-dependent effect | HT-29 | BT-474 [22] | BT-474 [25] Dose-dependent effect | A549 | BT-474 [28] | MCF7 | BT-474 [30] Dose-dependent effect | C8161 | [33] | [34] Dose-dependent effect | BT-474 [37] | BT-474 [38] | [39] | [40] tde | BT-474 [42] Dose-dependent effect
8%: BT-474 [27]
inactive: [2] | [5] | BT-474 [7] | [9] | [10] | BT-474 [11] | [13] | [14] | [15] | [16] | [23] | [26] | [29] | [31] | [32] | [36] | BT-474 [41]
<5%: BT-474 [12]

Brc1ccc(C[N+]23CN4CN(CN(C4)C2)C3)cc1
active: C8161
